Experiments:
[1] = molecular target: PTGS2 (Homo sapiens, UniProt P35354); conditions: drug 25 μM, A-DA 5 μM, 30 min, A549
[2] = molecular target: aldose reductase-related protein 2 (AKR1B8) (Mus musculus, UniProt P45377); assay: In situ competitive SILAC profiling of A-DA labeling, AKR1B8 in Neuro2a cells; assay type: cell-based; conditions: drug 25 μM, A-DA 5 μM
[3] = system: PMA-stimulated A549 cells; assay: Conversion of exogenous AEA to PGF2α-EA in PMA-stimulated A549 cells; assay type: cell-based, human; conditions: AEA 20 μM, 30 min; MJN228, KML110 5 and 25 μM; others 25 μM
Outline: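 A549 cells stimulated with PMA were treated with test compound or DMSO. Exogenous AEA (20 μM, 30 min) was then added and prostamide PGF2α-EA formation was measured. Mean ± SEM, n = 3-4 per group.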

[4] = molecular target: T1, NUCB1 (Homo sapiens, UniProt Q02818); assay type: binding; conditions: read-out: IC50, blockade of AEA-DA probe labeling of NUCB1; AEA-DA 5 μM; NUCB1 0.25 μM in HEK293T lysates 0.75 mg/mL
T1 sequence (Q02818 27-461): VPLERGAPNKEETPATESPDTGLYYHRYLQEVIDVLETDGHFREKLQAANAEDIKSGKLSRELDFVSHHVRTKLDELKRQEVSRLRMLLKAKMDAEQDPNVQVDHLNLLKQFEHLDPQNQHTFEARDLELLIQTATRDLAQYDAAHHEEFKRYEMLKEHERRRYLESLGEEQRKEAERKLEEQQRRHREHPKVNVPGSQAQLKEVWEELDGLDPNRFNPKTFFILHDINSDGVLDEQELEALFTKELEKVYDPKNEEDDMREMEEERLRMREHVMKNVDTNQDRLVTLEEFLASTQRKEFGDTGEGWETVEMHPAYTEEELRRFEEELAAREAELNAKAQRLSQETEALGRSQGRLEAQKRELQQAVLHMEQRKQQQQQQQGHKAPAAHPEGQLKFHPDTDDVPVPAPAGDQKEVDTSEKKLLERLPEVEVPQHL

[5] = molecular target: T2, NUCB1 (Mus musculus, UniProt Q02819); assay type: cell-based; conditions: Neuro2a cells; for reductions in lipid probe enrichment of NUCB1: 25 μM
T2 sequence (Q02819 26-459): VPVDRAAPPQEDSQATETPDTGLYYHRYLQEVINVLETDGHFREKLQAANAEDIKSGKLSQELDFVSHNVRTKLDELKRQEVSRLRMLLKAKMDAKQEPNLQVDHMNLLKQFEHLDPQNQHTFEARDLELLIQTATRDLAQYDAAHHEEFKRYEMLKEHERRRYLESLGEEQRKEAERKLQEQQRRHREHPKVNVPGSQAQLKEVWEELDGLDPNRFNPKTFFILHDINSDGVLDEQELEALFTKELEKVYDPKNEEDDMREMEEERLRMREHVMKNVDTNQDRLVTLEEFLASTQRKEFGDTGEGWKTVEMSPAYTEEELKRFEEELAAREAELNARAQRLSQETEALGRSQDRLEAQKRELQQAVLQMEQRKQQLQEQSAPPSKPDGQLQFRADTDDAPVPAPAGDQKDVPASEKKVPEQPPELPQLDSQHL

[6] = system: purified recombinant FAAH; assay: Inhibition of purified recombinant FAAH; assay type: biochemical; conditions: read-out: IC50 against purified recombinant FAAH
[7] = molecular target: endogenous FAAH in Neuro2a lysates (Mus musculus, UniProt O08914); assay: Inhibition of endogenous FAAH in Neuro2a lysates; assay type: biochemical; conditions: read-out: IC50 against endogenous FAAH in Neuro2a lysates
[8] = system: Neuro2a cells; assay: Targeted metabolite; assay type: cell-based, mouse; conditions: for elevations in NAEs (targeted MRM): 10 μM, 6 h
Outline: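 Neuro2a cells were treated with test compound (10 μM) or DMSO for 6 h. Fatty acid amides (NAEs, NATs) were quantified by targeted MRM mass spectrometry. Mean ± SEM, n = 3-4 per group, compared against DMSO-treated cells.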

[9] = molecular target: NENF (Homo sapiens, UniProt Q9UMX5); assay type: binding; conditions: competitors 1–100 μM; NENF-transfected HEK293T lysates
[10] = molecular target: T1, NUCB1; assay type: binding; conditions: AEA-DA 5.0 μM; lipids 20×
Outline: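 Performed in vitro in lysates of NUCB1-transfected HEK293T cells, with AEA-DA probe and lipid competitors. Labeled proteomes (1.0 mg/mL) were CuAAC-conjugated to rhodamine-azide for 1 h at room temperature, quenched in SDS loading buffer, separated on 10% SDS-PAGE and detected by in-gel fluorescence.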

[11] = molecular target: T3, recombinant, purified human NUCB1 (hNUCB1) (Homo sapiens, UniProt Q02818); assay: NUCB1 FluoPol assay with Fl-AEA probe; assay type: binding; conditions: for suppression of the NUCB1-FluoPol signal by lipids: concentration-dependent
T3 sequence (Q02818 27-461): T1 sequence (Q02818 27-461)
Outline: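 Fluorescence polarization readout using purified recombinant human NUCB1 and fluorescent arachidonoyl probe Fl-AEA. Lipid competitors were titrated for concentration-dependent loss of polarization signal. Mean ± SD from at least three independent experiments.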

[12] = molecular target: NUCB1 (aa 53-68) (Mus musculus, UniProt Q02819); assay: isoTOP-ABPP mapping of AEA-DA-labeled NUCB1 peptide in Neuro2a cells; assay type: cell-based; conditions: 50 μM compound, AEA-DA 50 μM
Outline: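 Neuro2a cells were co-treated with AEA-DA (50 μM) and DMSO or test compound (50 μM), then UV-irradiated. Probe-labeled proteins were CuAAC-conjugated to TEV-cleavable azide-biotin tags, isotopically light for DMSO samples and heavy for compound samples. Probe-modified peptides were mapped by isoTOP-ABPP LC-MS/MS.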

[13] = system: other AEA-DA-modified proteins; assay: Gel-based AEA-DA labeling of other proteins in HEK293T cell lysates; assay type: binding, human; conditions: HEK293T cell lysates
[14] = system: Neuro2a cells; assay: Untargeted LC-MS lipidomic analysis of compound-treated Neuro2a cells; assay type: cell-based, mouse; conditions: 10 μM, 6 h, P < 0.0001

endogenous FAAH in Neuro2a lysates, sequence (O08914 whole entry): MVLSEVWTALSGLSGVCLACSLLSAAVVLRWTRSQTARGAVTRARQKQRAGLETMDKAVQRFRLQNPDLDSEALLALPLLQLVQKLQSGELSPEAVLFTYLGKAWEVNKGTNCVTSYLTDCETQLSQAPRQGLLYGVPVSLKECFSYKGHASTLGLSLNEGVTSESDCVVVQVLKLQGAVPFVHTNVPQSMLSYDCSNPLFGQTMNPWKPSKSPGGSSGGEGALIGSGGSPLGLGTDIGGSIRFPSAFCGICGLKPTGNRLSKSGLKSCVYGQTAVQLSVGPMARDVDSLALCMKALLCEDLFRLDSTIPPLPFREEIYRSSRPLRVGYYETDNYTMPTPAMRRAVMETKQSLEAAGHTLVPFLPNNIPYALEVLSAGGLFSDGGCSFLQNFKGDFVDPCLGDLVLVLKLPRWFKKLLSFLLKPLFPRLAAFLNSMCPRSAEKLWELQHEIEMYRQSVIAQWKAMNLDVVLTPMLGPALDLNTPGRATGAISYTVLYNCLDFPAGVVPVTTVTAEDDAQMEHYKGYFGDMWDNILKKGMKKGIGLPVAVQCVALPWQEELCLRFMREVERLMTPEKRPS
NENF, sequence (Q9UMX5 32-172, species assumed): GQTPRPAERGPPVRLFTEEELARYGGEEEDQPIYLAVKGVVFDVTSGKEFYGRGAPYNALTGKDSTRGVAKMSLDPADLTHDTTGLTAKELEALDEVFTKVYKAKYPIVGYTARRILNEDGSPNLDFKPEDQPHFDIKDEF
aldose reductase-related protein 2 (AKR1B8), sequence (P45377 whole entry): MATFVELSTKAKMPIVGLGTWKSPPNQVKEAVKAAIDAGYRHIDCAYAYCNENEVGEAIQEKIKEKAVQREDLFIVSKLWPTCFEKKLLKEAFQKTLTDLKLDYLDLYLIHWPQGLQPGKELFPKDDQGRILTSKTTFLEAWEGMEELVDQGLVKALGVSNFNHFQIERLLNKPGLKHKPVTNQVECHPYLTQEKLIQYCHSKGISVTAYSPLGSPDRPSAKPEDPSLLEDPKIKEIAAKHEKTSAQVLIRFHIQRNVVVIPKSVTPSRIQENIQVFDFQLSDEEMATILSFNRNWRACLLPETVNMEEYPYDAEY
PTGS2, sequence (P35354 18-604): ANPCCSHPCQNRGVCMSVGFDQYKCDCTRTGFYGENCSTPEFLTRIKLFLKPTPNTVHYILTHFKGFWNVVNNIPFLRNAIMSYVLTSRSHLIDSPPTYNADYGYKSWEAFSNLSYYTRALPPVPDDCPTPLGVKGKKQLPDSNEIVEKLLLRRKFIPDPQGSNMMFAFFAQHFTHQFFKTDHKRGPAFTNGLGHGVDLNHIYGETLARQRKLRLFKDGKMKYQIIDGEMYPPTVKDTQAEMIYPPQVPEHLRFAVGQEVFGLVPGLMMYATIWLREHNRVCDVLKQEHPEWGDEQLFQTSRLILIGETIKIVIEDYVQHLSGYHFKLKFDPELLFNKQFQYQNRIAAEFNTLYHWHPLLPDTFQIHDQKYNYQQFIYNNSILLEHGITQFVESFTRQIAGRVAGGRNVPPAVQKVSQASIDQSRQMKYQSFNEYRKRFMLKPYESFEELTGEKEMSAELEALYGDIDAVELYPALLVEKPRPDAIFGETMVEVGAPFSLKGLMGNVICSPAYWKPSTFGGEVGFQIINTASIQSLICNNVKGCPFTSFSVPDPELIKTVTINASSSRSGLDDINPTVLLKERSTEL

Compound: CS(=O)(=O)c1ccc(C2=C(c3ccccc3)C(=O)OC2)cc1 [rofecoxib]
- competition of A-DA labeling of PTGS2 [1]: disrupted
- reduction in A-DA labeling of AKR1B8 [2]: strong reductions
- conversion of exogenous AEA to PGF2α-EA [3]: blocked

Compound: CN1CCN(C(=O)c2c(-c3ccccc3)c3cc([N+](=O)[O-])ccc3n2C)CC1 [KML110]
- IC50 [4]: 9.6 µM
- reductions in lipid probe enrichment of NUCB1 [5]: 3-5 fold
- IC50 [6]: > 100 µM
- IC50 [7]: > 100 µM
- cellular concentrations of NAEs and NATs [8]: elevated
- elevations in NAEs (targeted MRM) [8]: elevations
- conversion of exogenous AEA to PGF2α-EA [3]: suppress

Compound: C=CC1=C(C)c2cc3[nH]c(cc4nc(cc5[nH]c(cc1n2)c(C)c5CCC(=O)O)C(CCC(=O)O)=C4C)c(C)c3C=C [Pp-IX, protoporphyrin IX]
- competition of AEA-DA probe labeling of recombinant NENF [9]: inhibited

Compound: CCCCC/C=C\C/C=C\C/C=C\C/C=C\CCCC(=O)O [AA, arachidonic acid]
- blockade of AEA-DA probe labeling of recombinant NUCB1 by lipids [10]: preferentially blocked
- competition of AEA-DA probe labeling of recombinant NENF [9]: competitively blocked
- suppression of FluoPol signal by competitive lipid ([11]; 20 μM competitor, Fl-AEA 0.5 μM, NUCB1 1.0 μM): significantly suppressed
- suppression of the NUCB1-FluoPol signal by lipids ([11]; Fl-AEA 0.5 μM, NUCB1 1.0 μM): Concentration-dependent suppression

Compound: CCCCC/C=C\C/C=C\C/C=C\C/C=C\CCCC(=O)OC(CO)CO [2-AG, 2-arachidonoyl glycerol]
- blockade of AEA-DA probe labeling of recombinant NUCB1 by lipids [10]: preferentially blocked
- suppression of the NUCB1-FluoPol signal by lipids ([11]; Fl-AEA 0.5 μM, NUCB1 1.0 μM): Concentration-dependent suppression

Compound: CN1CCN(C(=O)c2[nH]c3ccc([N+](=O)[O-])cc3c2-c2ccccc2)CC1 [MJN228]
- reduction of signals of AEA-DA-labeled NUCB1 peptide (aa 53-68) [12]: > 5 fold
- IC50 [4]: 3.3 µM
- selectivity for NUCB1 among ∼400 AEA-DA probe targets ([5]; 10 μM, AEA-DA 5 μM): most competed protein
- reductions in lipid probe enrichment of NUCB1 [5]: 3-5 fold
- concentration inhibiting lipid probe binding to NUCB1 (as low as) [5]: ≤ 10 µM
- concentration of near-maximal inhibition of lipid probe binding to NUCB1 [5]: ~25 µM
- disruption of other arachidonoyl probe-protein interactions [13]: did not appear to disrupt
- IC50 [6]: > 100 µM
- IC50 [7]: > 100 µM
- cellular concentrations of NAEs and NATs [8]: elevated
- elevations in NAEs (targeted MRM) [8]: elevations
- elevation of metabolites (NAEs and NATs) versus DMSO [14]: ≥ 2 fold
- conversion of exogenous AEA to PGF2α-EA [3]: suppress

Compound: CCCCC/C=C\C/C=C\C/C=C\C/C=C\CCCC(=O)NCCCCCNC(=O)c1ccc(-c2c3ccc(=[N+](C)C)cc-3oc3cc(N(C)C)ccc23)c(C(=O)[O-])c1 [Fl-AEA]
- binding of probe to hNUCB1 (increase in FluoPol signal) [11]: bound

— publication PMC4615699 (Cell, 2015)
